Test [1] has as its system Vero. As to the kind of experiment: Antiproliferative activity against African green monkey Vero cells by MTT assay. The class given is cell-based. As to conditions: Chlorocebus sabaeus. The method in brief:
(§1)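 Antiproliferative MTT (microculture tetrazolium) assay run by a previously reported protocol, giving IC50 values. Cell lines came from ATCC: HeLaS3 cervix adenocarcinoma (CCL-2.2), A549 lung carcinoma (CCL-185), HT-29 colorectal adenocarcinoma (HTB-38), and nontumorigenic normal African green monkey kidney Vero (CCL-81).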
A general note: Tetrazolium dyes change colour on reduction, which living cells bring about.

In test [2] the test system is HT-29. As to the kind of experiment: Antiproliferative activity against human HT-29 cells by MTT assay. The class given is functional, cell-based. Summed up: as §1
Test [3] concerns A549. In words: Antiproliferative activity against human A549 cells by MTT assay. The class given is functional, cell-based. Summed up: as §1
Test [4] deals with HeLa S3. In words: Antiproliferative activity against human HeLaS3 cells by MTT assay. The class given is functional, cell-based. Summed up:
as §1

Structures are written as SMILES.

By IC50 is commonly meant the concentration that inhibits the measured activity by half. For the molecule `CO[C@H]1[C@@H](O)[C@H](O[C@H]2CC[C@@]3(C)[C@H](CC[C@@H]4[C@@H]3CC[C@]3(C)[C@@H](C5=CC(=O)OC5)[C@@H](OC(C)=O)C[C@]43O)C2)O[C@@H](C)[C@@H]1O[C@@H]1O[C@H](CO[C@@H]2O[C@H](CO)[C@@H](O)[C@H](O)[C@H]2O)[C@@H](O)[C@H](O)[C@H]1O`, the IC50 turned out to be 4800 nM in test [1], 1400 nM in test [2], 600 nM in test [3] and 400 nM in test [4].
For `CO[C@H]1[C@@H](O)[C@H](C)O[C@@H](O[C@H]2CC[C@@]3(C)[C@H](CC[C@@H]4[C@@H]3CC[C@]3(C)[C@@H](C5=CC(=O)OC5)[C@@H](OC(C)=O)C[C@]43O)C2)[C@@H]1OC(C)=O`, in that order: 300 nM, 100 nM, 30 nM and 100 nM.
For `CO[C@@H]1[C@@H](O)[C@H](O[C@H]2CC[C@@]3(C)[C@H](CC[C@@H]4[C@@H]3CC[C@]3(C)[C@@H](C5=CC(=O)OC5)[C@@H](OC(C)=O)C[C@]43O)C2)O[C@@H](C)[C@@H]1O[C@@H]1O[C@H](CO[C@@H]2O[C@H](CO)[C@@H](O)[C@H](O)[C@H]2O)[C@@H](O)[C@H](O)[C@H]1O`, in that order: 6900 nM, 1600 nM, 1200 nM and 500 nM.
For `CO[C@H]1[C@@H](O)[C@H](O[C@H]2CC[C@@]3(C)[C@H](CC[C@@H]4[C@@H]3CC[C@]3(C)C(C5=CC(=O)OC5)=CC[C@]43O)C2)O[C@@H](C)[C@@H]1O[C@@H]1O[C@H](CO)[C@@H](O)[C@H](O)[C@H]1O`, in that order: 2500 nM, 800 nM, 300 nM and 700 nM.
Turning to `CO[C@@H]1[C@@H](O[C@@H]2O[C@H](CO)[C@@H](O)[C@H](O)[C@H]2O)[C@H](C)O[C@@H](O[C@H]2CC[C@@]3(C)[C@H](CC[C@@H]4[C@@H]3CC[C@]3(C)C(C5=CC(=O)OC5)=CC[C@]43O)C2)[C@@H]1OC(C)=O`, the IC50 in test [1], in test [2], in test [3] and in test [4] was greater than 10000 nM in each case.
For the molecule `CO[C@H]1[C@@H](O)[C@H](O[C@H]2CC[C@@]3(C)[C@H](CC[C@@H]4[C@@H]3CC[C@]3(C)[C@@H](C5=CC(=O)OC5)[C@@H](OC(C)=O)C[C@]43O)C2)O[C@@H](C)[C@@H]1O[C@@H]1O[C@H](CO)[C@@H](O)[C@H](O)[C@H]1O`, the IC50 in test [1] amounted to 700 nM; in test [2], 200 nM; in test [3] it was 100 nM; in test [4] it was 200 nM.
Take `CO[C@@H]1[C@@H](O[C@@H]2O[C@H](CO)[C@@H](O)[C@H](O)[C@H]2O)[C@H](C)O[C@@H](O[C@H]2CC[C@@]3(C)[C@H](CC[C@@H]4[C@@H]3CC[C@]3(C)[C@@H](C5=CC(=O)OC5)[C@@H](OC(C)=O)C[C@]43O)C2)[C@@H]1OC(C)=O`: the 50% inhibitory concentration (IC50) was 5800 nM in test [1], 1900 nM in test [2], 1500 nM in test [3] and 1400 nM in test [4].
For `CO[C@@H]1[C@@H](O)[C@H](O[C@H]2CC[C@@]3(C)[C@H](CC[C@@H]4[C@@H]3CC[C@]3(C)[C@@H](C5=CC(=O)OC5)[C@@H](O)C[C@]43O)C2)O[C@@H](C)[C@@H]1O[C@@H]1O[C@H](CO)[C@@H](O)[C@H](O)[C@H]1O`, in that order: greater than 10000 nM, 6400 nM, 3800 nM and 6800 nM.
For `CO[C@@H]1[C@@H](O[C@@H]2O[C@H](CO[C@@H]3O[C@H](CO)[C@@H](O)[C@H](O)[C@H]3O)[C@@H](O)[C@H](O)[C@H]2O)[C@H](C)O[C@@H](O[C@H]2CC[C@@]3(C)[C@H](CC[C@@H]4[C@@H]3CC[C@]3(C)[C@@H](C5=CC(=O)OC5)[C@@H](OC(C)=O)C[C@]43O)C2)[C@@H]1OC(C)=O`, in that order: greater than 10000 nM, 5000 nM, 2100 nM and 1600 nM.
For `CO[C@@H]1[C@@H](O)[C@H](O[C@H]2CC[C@@]3(C)[C@H](CC[C@@H]4[C@@H]3CC[C@]3(C)C(C5=CC(=O)OC5)=CC[C@]43O)C2)O[C@@H](C)[C@@H]1O[C@@H]1O[C@H](CO)[C@@H](O)[C@H](O)[C@H]1O`, in that order: 6200 nM, 1900 nM, 1600 nM and 700 nM.
For `CO[C@@H]1[C@@H](O)[C@H](C)O[C@@H](O[C@H]2CC[C@@]3(C)[C@H](CC[C@@H]4[C@@H]3CC[C@]3(C)[C@@H](C5=CC(=O)OC5)[C@@H](OC(C)=O)C[C@]43O)C2)[C@@H]1OC(C)=O`, the concentration for half-maximal inhibition (IC50) in test [1] amounted to 200 nM; in test [2], 100 nM; in test [3], 500 nM; in test [4], 40 nM.
Turning to `CO[C@H]1[C@@H](O[C@@H]2O[C@H](CO)[C@@H](O)[C@H](O)[C@H]2O)[C@H](C)O[C@@H](O[C@H]2CC[C@@]3(C)[C@H](CC[C@@H]4[C@@H]3CC[C@]3(C)[C@@H](C5=CC(=O)OC5)[C@@H](OC(C)=O)C[C@]43O)C2)[C@@H]1OC(C)=O`, the concentration for half-maximal inhibition (IC50) amounted to 2200 nM in test [1], 600 nM in test [2], 600 nM in test [3] and 400 nM in test [4].
As to `CO[C@@H]1[C@@H](O)[C@H](O[C@H]2CC[C@@]3(C)[C@H](CC[C@@H]4[C@@H]3CC[C@]3(C)[C@@H](C5=CC(=O)OC5)[C@@H](OC(C)=O)C[C@]43O)C2)O[C@@H](C)[C@@H]1O[C@@H]1O[C@H](CO)[C@@H](O)[C@H](O)[C@H]1O`, the IC50 in test [1] is 600 nM; in test [2] it was 200 nM; in test [3], 100 nM; in test [4] it was 100 nM.
Turning to `COc1cccc2c1C(=O)c1c(O)c3c(c(O)c1C2=O)C[C@@](O)(C(=O)CO)C[C@@H]3O[C@H]1C[C@H](N)[C@H](O)[C@H](C)O1` [DOXORUBICIN], the IC50 was 6600 nM in test [1], 400 nM in test [2], 5000 nM in test [3] and less than 100 nM in test [4].
For `COc1cc([C@@H]2c3cc4c(cc3[C@@H](O[C@@H]3O[C@@H]5CO[C@@H](C)O[C@H]5[C@H](O)[C@H]3O)[C@H]3COC(=O)[C@H]23)OCO4)cc(OC)c1O` [ETOPOSIDE], in that order: greater than 10000 nM, 7600 nM, greater than 10000 nM and 500 nM.

These data come from ChEMBL document CHEMBL4130533, “Cytotoxic Cardiac Glycoside Constituents of Vallaris glabra Leaves” (J Nat Prod, 2017).
